In ChEMBL document CHEMBL4373725, “Structure Kinetics Relationships and Molecular Dynamics Show Crucial Role for Heterocycle Leaving Group in Irreversible Diacylglycerol Lipase Inhibitors” (J Med Chem, 2019):

Columns and labels:
[1] = target: T1, Diacylglycerol lipase-alpha (Mus musculus, UniProt Q6WQJ1); experiment: Inhibition of mouse DAGL-alpha expressed in HEK293T cell membranes pre-incubated for 20 mins before PNP-butyrate substrate addition and measured after 30 mins by surrogate substrate assay; format: cell-based
T1 sequence (Q6WQJ1 whole entry): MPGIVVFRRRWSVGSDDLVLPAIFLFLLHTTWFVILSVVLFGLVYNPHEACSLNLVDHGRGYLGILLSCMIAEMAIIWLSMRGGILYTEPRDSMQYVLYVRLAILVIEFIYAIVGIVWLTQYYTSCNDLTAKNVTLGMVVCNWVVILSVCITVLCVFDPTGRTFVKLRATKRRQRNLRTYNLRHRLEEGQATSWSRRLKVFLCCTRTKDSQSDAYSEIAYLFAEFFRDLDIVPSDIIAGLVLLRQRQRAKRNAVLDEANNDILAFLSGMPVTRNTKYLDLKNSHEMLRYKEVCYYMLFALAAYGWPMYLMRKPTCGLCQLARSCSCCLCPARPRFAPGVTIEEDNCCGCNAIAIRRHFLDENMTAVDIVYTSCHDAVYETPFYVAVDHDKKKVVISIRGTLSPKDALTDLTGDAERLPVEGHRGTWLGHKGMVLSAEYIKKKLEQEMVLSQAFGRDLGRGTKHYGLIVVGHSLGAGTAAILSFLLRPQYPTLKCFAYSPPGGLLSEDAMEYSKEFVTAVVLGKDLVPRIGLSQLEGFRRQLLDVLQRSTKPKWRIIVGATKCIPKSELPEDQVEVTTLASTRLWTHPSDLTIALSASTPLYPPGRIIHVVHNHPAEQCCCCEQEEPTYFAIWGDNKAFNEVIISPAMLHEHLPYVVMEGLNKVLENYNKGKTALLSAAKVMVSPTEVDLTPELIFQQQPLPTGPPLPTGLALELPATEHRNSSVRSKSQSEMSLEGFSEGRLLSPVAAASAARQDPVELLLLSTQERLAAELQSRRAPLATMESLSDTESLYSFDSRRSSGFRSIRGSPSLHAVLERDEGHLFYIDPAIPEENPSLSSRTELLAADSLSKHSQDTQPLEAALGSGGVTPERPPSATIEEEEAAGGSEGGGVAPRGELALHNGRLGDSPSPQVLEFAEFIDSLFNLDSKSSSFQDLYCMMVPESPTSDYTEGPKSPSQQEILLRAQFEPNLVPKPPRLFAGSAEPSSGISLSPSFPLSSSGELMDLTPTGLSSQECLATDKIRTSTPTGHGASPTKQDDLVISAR
Method in brief: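 mDAGL-α membrane fraction from transiently transfected HEK293T cells, at 0.05 μg/μL final, in 50 mM Hepes pH 7.2. Inhibitor in DMSO was preincubated 20 min, then PNP-butyrate was added (0.3 mM final; 5% DMSO final). After 30 min at 20 °C, OD was read at 420 nm. Background from 10 μM THL was subtracted and values normalized to DMSO control. Plates were kept if Z′ > 0.6. N = 2, n = 2.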

[2] = Dissociation constant, pKa of the compound; format: physicochemical
[3] = target: T1, Diacylglycerol lipase-alpha; experiment: Inhibition of mouse DAGL-alpha expressed in HEK293T cell membranes assessed as inhibition constant without pre-incubation, measured continuously from t=0 with 600 uM PNP-butyrate by surrogate substrate assay
[4] = target: T2, Diacylglycerol lipase-alpha (Mus musculus) (UniProt Q6WQJ1); experiment: Inhibition of mouse DAGL-alpha expressed in HEK293T cell membranes assessed as inactivation constant pre-incubated for 20 mins before PNP-butyrate substrate addition and measured after 30 mins by surrogate substrate assay; format: cell-based
T2 sequence (whole entry): T1 sequence (Q6WQJ1 whole entry)

[5] = target: T2, Diacylglycerol lipase-alpha (Mus musculus); experiment: Inhibition of mouse DAGL-alpha expressed in HEK293T cell membranes assessed as inactivation constant measured continuously from t=0 without pre-incubation by kinetic PNP-butyrate substrate assay

Structure (SMILES) | IC50 ([1]; read-out: pIC50 (converted)) | pKa [2] | Ki [3] | Kinact [4] | IC50 ([1]; read-out: IC50) | Kinact [5]
O=C(N1CCCC[C@@H]1Cc1ccccc1)n1ncc(C(O)(c2ccc(F)cc2)c2ccc(F)cc2)n1 | 3.02 nM | 9.3 | 10.4 nM | 0.22 min⁻¹ |  | 
O=C(N1CCCC[C@@H]1Cc1ccccc1)n1ccc(C(O)(c2ccc(F)cc2)c2ccc(F)cc2)n1 |  | 14.2 | 10800 nM | 0.08 min⁻¹ | 210 nM | 
O=C(N1CCCC[C@@H]1Cc1ccccc1)n1cnc(C(O)(c2ccc(F)cc2)c2ccc(F)cc2)n1 |  | 10 | 13800 nM | 0.075 min⁻¹ | 3400 nM | 
O=C(N1CCCCC1Cc1ccccc1)n1cc(-c2ccc(-c3ccccc3)cc2)nn1 (stereo unspecified) | < 1 nM |  | 0.35 nM | 0.08 min⁻¹ |  | 
O=C(N1CCCC[C@@H]1Cc1ccccc1)n1cc(C(O)(c2ccc(F)cc2)c2ccc(F)cc2)nn1 | 3.8 nM | 9.3 | 339 nM | 0.32 min⁻¹ |  | 
C#CCO[C@@H]1CC[C@H](Cc2ccccc2)N(C(=O)n2ncc(C(O)(c3ccc(F)cc3)c3ccc(F)cc3)n2)C1 | < 1 nM |  | 0.27 nM |  |  | 0.058 min⁻¹
Cc1ccc(-c2cnc3nc(C(=O)CCCCCc4ccccc4)oc3c2)cc1 | 2.51 nM |  | 0.23 nM |  |  | 
O=C(N1CCCC[C@@H]1Cc1ccccc1)n1cnc(C(O)(c2ccc(F)cc2)c2ccc(F)cc2)c1 | > 31600 nM | 14.4 |  |  |  | 
